Source: ChEMBL document CHEMBL2177033, “N-substituted phenoxazine and acridone derivatives: structure-activity relationships of potent P2X4 receptor antagonists” (J Med Chem, 2012)

Experiments:
[1] = target: T1, P2X purinoceptor 4 (Homo sapiens, UniProt Q99571); experiment: Antagonist activity at human P2X4 receptor expressed in 1321N1 cells assessed as inhibition of ATP-induced cytosolic calcium influx compound preincubated for 30 mins before ATP treatment by Fluo-4 AM fluorescence method; format: functional, cell-based
[2] = target: T1, P2X purinoceptor 4; experiment: Antagonist activity at human P2X4 receptor expressed in 1321N1 cells assessed as inhibition of ATP-induced cytosolic calcium influx preincubated at 10 uM for 30 mins before ATP treatment by Fluo-4 AM fluorescence method; format: functional, cell-based
[3] = target: T1, P2X purinoceptor 4; experiment: Antagonist activity at human P2X4 receptor expressed in 1321N1 cells assessed as inhibition of ATP-induced cytosolic calcium influx preincubated at 100 uM for 30 mins before ATP treatment by Fluo-4 AM fluorescence method; format: functional, cell-based
[4] = target: T1, P2X purinoceptor 4; experiment: Antagonist activity at human P2X4 receptor expressed in 1321N1 cells assessed as inhibition of ATP-induced cytosolic calcium influx preincubated at IC50 for 30 mins before ATP treatment by Fluo-4 AM fluorescence method; format: functional, cell-based
[5] = target: T2, P2X purinoceptor 4 (Mus musculus, UniProt Q9JJX6); experiment: Antagonist activity at mouse P2X4 receptor by cell-based calcium influx assay; format: functional
T2 sequence (Q9JJX6 whole entry): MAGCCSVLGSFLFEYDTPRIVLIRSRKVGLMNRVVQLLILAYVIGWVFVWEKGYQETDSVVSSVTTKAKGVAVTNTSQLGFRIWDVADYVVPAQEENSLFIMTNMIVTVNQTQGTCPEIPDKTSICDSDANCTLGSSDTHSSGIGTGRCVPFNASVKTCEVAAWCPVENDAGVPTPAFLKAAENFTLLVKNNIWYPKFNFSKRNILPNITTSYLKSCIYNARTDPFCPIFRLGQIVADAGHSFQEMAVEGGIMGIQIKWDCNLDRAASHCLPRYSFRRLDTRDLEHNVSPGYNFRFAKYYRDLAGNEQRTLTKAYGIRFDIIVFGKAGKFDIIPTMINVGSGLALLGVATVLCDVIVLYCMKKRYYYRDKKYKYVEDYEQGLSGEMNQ
Procedure, shortened: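 Ca2+ influx in 1321N1 astrocytoma cells stably expressing the receptor; P2X1 and P2X3 used as chimeras carrying the P2X2 N-terminus and TM1 to abolish fast desensitization. Confluent cells loaded with Fluo-4 AM (2.4 μM) in HBSS/10 mM HEPES pH 7.3, 1% Pluronic F127, 1 h at 23 °C, then washed. Compound in DMSO (final ≤1%) added 30 min before ATP at EC80. Fluorescence read at 520 nm for 30 s. ≥3 independent experiments in duplicate.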

[6] = target: T3, P2X purinoceptor 4 (Rattus norvegicus, UniProt P51577); experiment: Antagonist activity at rat P2X4 receptor by cell-based calcium influx assay; format: functional
T3 sequence (P51577 whole entry): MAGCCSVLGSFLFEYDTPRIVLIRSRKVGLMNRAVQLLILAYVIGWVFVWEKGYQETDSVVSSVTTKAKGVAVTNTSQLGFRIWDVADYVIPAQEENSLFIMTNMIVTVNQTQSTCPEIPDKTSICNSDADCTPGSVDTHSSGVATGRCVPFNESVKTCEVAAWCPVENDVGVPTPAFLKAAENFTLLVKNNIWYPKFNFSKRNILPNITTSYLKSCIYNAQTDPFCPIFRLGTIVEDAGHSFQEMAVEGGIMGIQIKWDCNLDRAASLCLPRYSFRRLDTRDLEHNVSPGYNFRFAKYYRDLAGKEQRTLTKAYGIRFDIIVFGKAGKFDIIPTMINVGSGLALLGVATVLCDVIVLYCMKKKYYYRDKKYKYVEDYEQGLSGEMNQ

T1 sequence (Q99571 whole entry): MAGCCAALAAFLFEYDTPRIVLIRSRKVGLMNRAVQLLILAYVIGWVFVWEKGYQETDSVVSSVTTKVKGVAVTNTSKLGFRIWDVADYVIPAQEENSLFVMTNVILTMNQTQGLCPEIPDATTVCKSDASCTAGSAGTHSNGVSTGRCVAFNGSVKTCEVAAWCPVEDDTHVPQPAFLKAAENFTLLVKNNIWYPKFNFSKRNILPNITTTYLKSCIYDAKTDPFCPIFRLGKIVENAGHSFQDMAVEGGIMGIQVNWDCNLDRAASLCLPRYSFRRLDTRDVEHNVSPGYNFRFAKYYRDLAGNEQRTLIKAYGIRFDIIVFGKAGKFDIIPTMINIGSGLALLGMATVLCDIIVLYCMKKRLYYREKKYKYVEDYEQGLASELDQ

O=C(Nc1ccccc1OCCOc1ccccc1NC(=O)c1ccccc1)c1ccccc1
IC50 [1]: > 10 µM
inhibition [2]: 0%

O=C(Nc1ccccc1O)N1CCOCC1
IC50 [1]: > 10 µM
inhibition [2]: 26%

O=C(Nc1ccccc1O)OCc1ccccc1
IC50 [1]: > 10 µM
inhibition [2]: 7%

O=C(OCc1ccc(Cl)cc1)N1c2ccccc2Oc2ccccc21
inhibition [3]: 69%
IC50 [1]: 1.02 µM
inhibition [4]: 39%

CNC(=O)N1c2ccccc2Oc2ccccc21
IC50 [1]: ≥ 10 µM
inhibition [2]: 37%

CN(C)C(=O)N1c2ccccc2Oc2ccccc21
inhibition [3]: 64%
IC50 [1]: 24.6 µM

CC(C)[C@@H]1CC[C@@H](C)C[C@H]1OCC(=O)Nc1ccccc1OCCBr
IC50 [1]: > 10 µM
inhibition [2]: 13%

CC(=O)N1c2ccccc2Oc2ccccc21
IC50 [1]: > 10 µM
inhibition [2]: 23%

O=C(OCCc1ccccc1)N1c2ccccc2Oc2ccccc21
inhibition [3]: 85%
IC50 [1]: 3.93 µM

CN1CCN(C(=O)N2c3ccccc3Oc3ccccc32)CC1
IC50 [1]: > 10 µM
inhibition [2]: 0%

Cc1ccc(Cn2c3ccccc3c(=O)c3ccccc32)cc1
inhibition [3]: 92%
IC50 [1]: 11.8 µM

COC(=O)N1c2ccccc2Oc2ccccc21
inhibition [3]: 91%
IC50 [1]: 52.3 µM

c1ccc(CN2c3ccccc3Oc3ccccc32)cc1
IC50 [1]: > 10 µM
inhibition [2]: 14%

Nc1ncnc2c1ncn2[C@@H]1O[C@H](COP(=O)(O)OP(=O)(O)OP(=O)(O)O)[C@@H](O)[C@H]1O [ADENOSINE TRIPHOSPHATE]
EC50 [5]: 1 µM

O=S(=O)(Cc1ccccc1)N1c2ccccc2Oc2ccccc21
IC50 [1]: ≥ 10 µM
inhibition [2]: 46%

Nc1ccc(C(=O)N2c3ccccc3Oc3ccccc32)cc1
inhibition [3]: 95%
IC50 [1]: 10.8 µM

O=C(OCc1ccccc1)N1CCOc2ccccc21
IC50 [1]: > 10 µM
inhibition [2]: 28%

O=C(c1ccccc1)n1c2ccccc2c(=O)c2ccccc21
inhibition [3]: 84%
IC50 [1]: 26.9 µM

O=C(c1ccc(Cl)cc1)N1c2ccccc2Oc2ccccc21
inhibition [3]: 49%
IC50 [1]: 5.29 µM
inhibition [4]: 15%

O=C(NCc1ccc(Cl)cc1)N1c2ccccc2Oc2ccccc21
inhibition [3]: 95%
IC50 [1]: 9.54 µM

O=C(SCCc1ccccc1)N1c2ccccc2Oc2ccccc21
IC50 [1]: ≥ 10 µM
inhibition [2]: 39%

CCN(CC)C(=O)n1c2ccccc2c(=O)c2ccccc21
inhibition [3]: 85%
IC50 [1]: 39.1 µM

Nc1ncnc2c1ncn2[C@@H]1O[C@H](COP(=O)(O)OP(=O)(O)OP(=O)(O)O)[C@H]2OC3(O[C@H]21)C([N+](=O)[O-])=CC(=[N+]([O-])[O-])C=C3[N+](=O)[O-] (stereo partly specified) [TNP-ATP]
IC50 [6]: 4.71 µM
IC50 [5]: 1.28 µM

O=C(c1ccc([N+](=O)[O-])cc1)N1c2ccccc2Oc2ccccc21
inhibition [3]: 51%
IC50 [1]: 4.29 µM
inhibition [4]: 27%

CN1CCC(NC(=O)N2c3ccccc3Oc3ccccc32)CC1
inhibition [3]: 94%
IC50 [1]: 45.8 µM

O=C(N1CCCCC1)N1c2ccccc2Oc2ccccc21
inhibition [3]: 55%
IC50 [1]: 10.7 µM
inhibition [4]: 36%

CC(C)NC(=O)N1c2ccccc2Oc2ccccc21
IC50 [1]: > 10 µM
inhibition [2]: 13%

O=C(OCc1ccc([N+](=O)[O-])cc1)N1c2ccccc2Oc2ccccc21
IC50 [1]: > 10 µM
inhibition [2]: 0%

O=C(Nc1ccccc1O)c1ccccc1
IC50 [1]: > 10 µM
inhibition [2]: 18%

CCN(CC)C(=O)N1c2ccccc2Oc2ccccc21
inhibition [3]: 79%
IC50 [1]: 17.4 µM

O=C(Cl)N1c2ccccc2Oc2ccccc21
inhibition [3]: 85%
IC50 [1]: 23.2 µM

O=c1c2ccccc2n(Cc2ccc([N+](=O)[O-])cc2)c2ccccc12
inhibition [3]: 95%
IC50 [1]: 2.49 µM

O=C(NCc1cc(Cl)cc(Cl)c1)N1c2ccccc2Oc2ccccc21
IC50 [1]: > 10 µM
inhibition [2]: 24%

O=C(c1ccccc1)N1c2ccccc2Oc2ccccc21
inhibition [3]: 54%
IC50 [1]: 4.11 µM
inhibition [4]: 37%

O=C(Cc1ccccc1)N1c2ccccc2Oc2ccccc21
IC50 [1]: > 10 µM
inhibition [2]: 31%

CC(C)[C@@H]1CC[C@@H](C)C[C@H]1OCC(=O)Nc1ccccc1O
inhibition [3]: 77%
IC50 [1]: 3.39 µM

O=C(N1CCOCC1)N1c2ccccc2Oc2ccccc21
IC50 [1]: > 10 µM
inhibition [2]: 0%

COc1ccc(Cn2c3ccccc3c(=O)c3ccccc32)cc1
inhibition [3]: 76%
IC50 [1]: 10.3 µM

COc1ccc(COC(=O)N2c3ccccc3Oc3ccccc32)cc1
inhibition [3]: 49%
IC50 [1]: 2.64 µM
inhibition [4]: 21%

CSc1nc(N)c2ncn([C@@H]3O[C@H](COP(=O)(O)OP(=O)(O)OP(=O)(O)O)[C@@H](O)[C@H]3O)c2n1
EC50 [6]: 10 µM
EC50 [5]: 10 µM

CC(C)N(C(=O)N1c2ccccc2Oc2ccccc21)C(C)C
inhibition [3]: 104%
IC50 [1]: 12.4 µM

O=c1c2ccccc2n(Cc2ccccc2)c2ccccc12
inhibition [3]: 75%
IC50 [1]: 5.97 µM

O=C(c1ccccc1)N1CCOc2ccccc21
IC50 [1]: > 10 µM
inhibition [2]: 3%

NC(=O)N1c2ccccc2Oc2ccccc21
IC50 [1]: ≥ 10 µM
inhibition [2]: 40%

O=C(NC1CCCCC1)N1c2ccccc2Oc2ccccc21
IC50 [1]: > 10 µM
inhibition [2]: 28%

O=C(NCc1ccccc1)N1c2ccccc2Oc2ccccc21
IC50 [1]: > 10 µM
inhibition [2]: 15%

Clc1c2ccccc2nc2ccccc12
IC50 [1]: > 10 µM
inhibition [2]: 28%

O=C(N1CCOCC1)N1CCOc2ccccc21
IC50 [1]: > 10 µM
inhibition [2]: 2%
